EC50 and Activity data for 34 molecules are collected here from ChEMBL document CHEMBL2434965, “Lead optimization of an acylhydrazone scaffold possessing antiviral activity against Lassa virus” (Bioorg Med Chem Lett, 2013).

The source made the active and inactive calls. The calls are words filed in the database; no cut-off is given here.

For one assay, the system named is Junin virus. Put plainly: Antiviral activity against Junin virus pseudotype containing viral envelope. In kind it is functional, organism-based. Particulars: Mammarenavirus juninense. Put shortly:
(§1)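 Lentivirus-based pseudotypes bearing arenavirus envelope glycoprotein. Each run used three or four replicates per concentration, typically 7 to 14 concentrations spaced 0.25 to 0.7 log apart, up to 50 µM. EC50 per experiment came from a four-parameter one-site dose-response fit. Values across experiments were averaged as geometric means, with relative standard error given as SD/√n relative to the mean.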
For `C/C(=N\NC(=O)[C@@H]1C[C@H]1c1ccccc1)c1ccc(NC(=O)c2ccco2)cc1`, the EC50 (usually the concentration giving half of the maximal effect) worked out at 800 nM.

The next assay relates to Lassa virus. As to the kind of experiment: Antiviral activity against Lassa virus by plaque reduction assay. In kind it is functional, organism-based. To be noted: Mammarenavirus lassaense. On the technique in general: Plaques are areas of infected cells; plaque reduction assays count them against a control.
Consider `C/C(=N\NC(=O)[C@@H]1C[C@H]1c1ccccc1)c1ccc(NC(=O)c2ccco2)cc1`, for which the result was Active.

Another assay has as its system Guanarito virus. As to the kind of experiment: Antiviral activity against Guanarito virus pseudotype containing viral envelope. It counts as functional. Particulars: Mammarenavirus guanaritoense. Summed up:
as §1
`C/C(=N\NC(=O)[C@@H]1C[C@H]1c1ccccc1)c1ccc(NC(=O)c2ccco2)cc1` had an EC50 of 120 nM.

For a further assay, the system named is Sabia virus. Put plainly: Antiviral activity against Sabia virus pseudotype containing viral envelope. In kind it is functional.
Details: not given
Put shortly:
as §1
The molecule `C/C(=N\NC(=O)[C@@H]1C[C@H]1c1ccccc1)c1ccc(NC(=O)c2ccco2)cc1` had an EC50 of 130 nM.

The next assay relates to Machupo mammarenavirus. Put plainly: Antiviral activity against Machupo virus pseudotype containing viral envelope. It counts as functional. To be noted: Mammarenavirus machupoense. Put shortly: as §1
Molecule `C/C(=N\NC(=O)[C@@H]1C[C@H]1c1ccccc1)c1ccc(NC(=O)c2ccco2)cc1` had a concentration for a half-maximal effect (EC50) of 730 nM.

For another assay, the system named is Lassa virus. Put plainly: Antiviral activity against Lassa virus pseudotype containing envelope glycoprotein incorporated in lentivirus infected in human 293T/17 cells by luciferase reporter gene assay. In kind it is functional, organism-based. Particulars: Mammarenavirus lassaense, HEK-293T. Put shortly:
as §1
For `COc1cccc(/C(C)=N/NC(=O)C2CC2)c1`, the EC50 was above 50000 nM.
In turn, `C/C(=N\NC(=O)[C@@H]1C[C@H]1c1ccccc1)c1ccc(NC(=O)c2ccco2)cc1` registered an EC50 of 0.34 nM.
On to `C/C(=N\NC(=O)[C@@H]1C[C@H]1c1ccccc1)c1ccccc1` (relative stereo), for which the EC50 came out at 47 nM.
On the same count and under the same terms, the value for `C/C(=N\NC(=O)[C@@H]1C[C@H]1c1ccccc1)c1ccccc1Cl` (relative stereo) was 320 nM.
The same measure, in the same setting: the value for `C/C(=N\NC(=O)[C@@H]1C[C@H]1c1ccccc1)c1ccc(Cl)cc1` (relative stereo) was 20 nM; that for `C/C(=N\NC(=O)[C@@H]1C[C@H]1c1ccccc1)c1cccc(Br)c1` (relative stereo) was 56 nM.
Still for that read-out and setting: with `C/C(=N\NC(=O)[C@@H]1C[C@H]1c1ccccc1)c1ccc(Br)cc1` (relative stereo) the figure was 470 nM; with `C/C(=N\NC(=O)[C@@H]1C[C@H]1c1ccccc1)c1cccc([N+](=O)[O-])c1` (relative stereo), 250 nM; with `C/C(=N\NC(=O)[C@@H]1C[C@H]1c1ccccc1)c1ccc([N+](=O)[O-])cc1` (relative stereo), 62 nM.
As for `C/C(=N\NC(=O)[C@@H]1C[C@H]1c1ccccc1)c1ccccc1O` (relative stereo), a half-maximal response (EC50) required 570 nM.
Still for that read-out and setting: with `C/C(=N\NC(=O)[C@@H]1C[C@H]1c1ccccc1)c1cccc(O)c1` (relative stereo) the figure was 94 nM.
Still for that read-out and setting: with `C/C(=N\NC(=O)[C@@H]1C[C@H]1c1ccccc1)c1ccc(O)cc1` (relative stereo) the figure was 2.3 nM; with `COc1cccc(/C(C)=N/NC(=O)[C@@H]2C[C@H]2c2ccccc2)c1` (relative stereo), 42 nM; with `COc1ccc(/C(C)=N/NC(=O)[C@@H]2C[C@H]2c2ccccc2)cc1` (relative stereo), 4 nM.
In turn, `C/C(=N\NC(=O)[C@@H]1C[C@H]1c1ccccc1)c1cccc(C)c1` (relative stereo) showed an EC50 of 58 nM.
On the same count and under the same terms, the value for `C/C(=N\NC(=O)[C@@H]1C[C@H]1c1ccccc1)c1ccc(C)cc1` (relative stereo) was 9 nM; that for `C/C(=N\NC(=O)[C@@H]1C[C@H]1c1ccccc1)c1cccc(C)c1C` (relative stereo) was 800 nM.
Consider `C/C(=N\NC(=O)[C@@H]1C[C@H]1c1ccccc1)c1ccc(C)cc1C` (relative stereo), for which the EC50 is 170 nM.
Same read-out and setting: with `C/C(=N\NC(=O)[C@@H]1C[C@H]1c1ccccc1)c1ccc(C)c(C)c1` (relative stereo) the figure was 3.9 nM; with `C/C(=N\NC(=O)[C@@H]1C[C@H]1c1ccccc1)c1ccc(Cl)c(Cl)c1` (relative stereo), 72 nM.
In the case of `COc1ccc(/C(C)=N/NC(=O)[C@@H]2C[C@H]2c2ccccc2)cc1OC` (relative stereo), the concentration giving a half-maximal response (EC50) is 450 nM.
With `C/C(=N\NC(=O)[C@@H]1C[C@H]1c1ccccc1)c1ccc(C2CCCCC2)cc1` (relative stereo), the EC50 stood at 24 nM.
The same measure, in the same setting: with `C/C(=N\NC(=O)[C@@H]1C[C@H]1c1ccccc1)c1ccc(-c2ccccc2)cc1` (relative stereo) the figure was 1.3 nM; with `CC(=O)Nc1ccc(/C(C)=N/NC(=O)[C@@H]2C[C@H]2c2ccccc2)cc1` (relative stereo), 2.6 nM; with `C/C(=N\NC(=O)[C@@H]1C[C@H]1c1ccccc1)c1ccc(NC(=O)C2CC2)cc1` (relative stereo), 2.1 nM.
Still for that read-out and setting: the value for `C/C(=N\NC(=O)[C@@H]1C[C@H]1c1ccccc1)c1cccc(NC(=O)c2cccs2)c1` (relative stereo) was 6300 nM.
On to `C/C(=N\NC(=O)[C@@H]1C[C@H]1c1ccccc1)c1ccc(NC(=O)c2ccc(Cl)s2)cc1` (relative stereo), for which the response was half-maximal at 0.95 nM (EC50).
Same read-out and setting: the value for `C/C(=N\NC(=O)[C@H]1C[C@@H]1c1ccccc1)c1ccc(NC(=O)c2ccco2)cc1` (relative stereo) was 0.34 nM; that for `C/C(=N\NC(=O)[C@@H]1C[C@H]1c1ccc(C(C)(C)C)cc1)c1ccccc1` (relative stereo) was 15 nM; that for `C/C(=N\NC(=O)[C@@H]1C[C@H]1c1ccc(C(C)(C)C)cc1)c1ccc(Cl)cc1` (relative stereo) was 6.6 nM.
Still for that read-out and setting: the value for `C/C(=N\NC(=O)[C@@H]1C[C@H]1c1ccccc1)c1ccc(F)cc1` (relative stereo) was 52 nM; that for `C/C(=N\NC(=O)[C@@H]1C[C@H]1c1ccc(C(C)(C)C)cc1)c1ccc(F)cc1` (relative stereo) was 16 nM; that for `C/C(=N\NC(=O)[C@@H]1C[C@H]1c1ccccc1)c1cccc(NC(=O)c2ccccc2F)c1` (relative stereo) was 9100 nM.
Consider `C/C(=N\NC(=O)[C@@H]1C[C@H]1c1ccc(C(C)(C)C)cc1)c1cccc(NC(=O)c2ccccc2F)c1` (relative stereo), for which a half-maximal response (EC50) required 770 nM.

In another assay the test system is Tacaribe virus. As to the kind of experiment: Antiviral activity against Tacaribe virus pseudotype containing viral envelope. It counts as functional, organism-based. Particulars: Mammarenavirus tacaribeense. Summed up: as §1
Molecule `C/C(=N\NC(=O)[C@@H]1C[C@H]1c1ccccc1)c1ccc(NC(=O)c2ccco2)cc1` yielded an EC50 of 630 nM.
